Series [1] concerns MDA-MB-231. The series is described as follows: Induction of apoptosis in human MDA-MB-231 cells xenografted in SCID mouse assessed as cIAP1 degradation at 5 mg/kg, after 2 to 24 hrs by Western blot analysis. In kind it is functional, organism-based. The arrangement: dose 5 mg/kg. The procedure, abridged:
(§1)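 SCID mice carried subcutaneous dorsal MDA-MB-231 xenografts (5 × 10⁶ cells with Matrigel). At about 100 mm³, mice got a single iv dose of 5 mg/kg or vehicle. They were sacrificed at set time points, and tumor lysates were Western blotted for cIAP1, XIAP, caspase-3, PARP and cleaved PARP.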
(A xenograft is tissue or cells of one species grown in another, often human tumour cells in immunodeficient mice.)

Series [2] deals with MDA-MB-231. The experiment in a line: Antitumor activity against human MDA-MB-231 cells xenografted in nude immunodeficient mouse assessed as tumor regression at 10 mg/kg/week, iv after 4 weeks relative to vehicle-treated control. In kind it is functional. The procedure, abridged:
(§2)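 5 × 10⁶ MDA-MB-231 cells in 50% Matrigel injected subcutaneously, one tumor per mouse. Dosing began on day 28, at mean tumor volume 100 mm³. Tumor volume and body weight were tracked. Groups were compared by t test.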

In series [3] the test system is Rattus norvegicus. The experiment in a line: Apparent volume of distribution during terminal phase in Sprague-Dawley rat at […], iv. Type of series: ADME, organism-based. The arrangement: dose 2.5 mg/kg, route intravenous. The conditions noted are these: in vivo.
Series [4] relates to MDA-MB-231. The experiment in a line: Induction of apoptosis in human MDA-MB-231 cells assessed as caspase-8 cleavage after 24 hrs by Western blot analysis. In kind it is functional, cell-based. The method in brief: (§3)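 MDA-MB-231 cells were treated 24 h with graded concentrations. Lysates were made in Tris/NaCl/EDTA/SDS/NP-40 buffer with PMSF and protease inhibitors on ice, then run on 4−20% SDS-PAGE and blotted to PVDF. Blots were probed for cIAP1, cleaved PARP, and caspase-8, -9 and -3 (full-length and cleaved), with HRP chemiluminescent detection.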

Series [5] deals with MDA-MB-231. The experiment in a line: Induction of apoptosis in human MDA-MB-231 cells xenografted in SCID mouse assessed as decrease in XIAP level at 5 mg/kg, iv after 8 to 24 hrs by Western blot analysis. Type of series: functional, organism-based. The arrangement: dose 5 mg/kg. The procedure, abridged:
as §1

In series [6] the test system is MDA-MB-231. The experiment in a line: Induction of apoptosis in human MDA-MB-231 cells assessed as caspase-3 cleavage after 24 hrs by Western blot analysis. In kind it is functional, cell-based. The procedure, abridged:
as §3

In the next series the test system is Mus musculus. The experiment in a line: Toxicity in nude immunodeficient mouse xenografted with human MDA-MB-231 cells assessed as body weight change at 3 to 10 mg/kg, iv administered every week for 4 weeks measured over 76 days. In kind it is organism-based. The arrangement: dose 3-10 mg/kg, route intravenous. The conditions noted are these: in vivo, 1824 h. The procedure, abridged:
as §2

The subject of series [7] is MDA-MB-231. The experiment in a line: Induction of apoptosis in human MDA-MB-231 cells xenografted in SCID mouse assessed as PARP cleavage at 5 mg/kg, iv after 4 to 24 hrs by Western blot analysis. Type of series: functional, organism-based. The arrangement: dose 5 mg/kg. The method in brief: as §1
Series [8] deals with MDA-MB-231. The series is described as follows: Induction of apoptosis in human MDA-MB-231 cells xenografted in SCID mouse assessed as caspase 3 cleavage at 5 mg/kg, iv measured at 4 hrs by Western blot analysis. In kind it is functional, organism-based. The arrangement: dose 5 mg/kg. The procedure, abridged:
as §1

The test system of series [9] is MDA-MB-231. The experiment in a line: Induction of apoptosis in human MDA-MB-231 cells assessed as apoptotic cells at 10 nM after 24 hrs by trypan blue assay relative to control. In kind it is functional. The method in brief:
(§4)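 MDA-MB-231 cells were exposed to graded compound concentrations for 24 h and viability scored by trypan blue exclusion. Blue or morphologically unhealthy cells counted as dead. At least 100 cells per treatment were scored, in triplicate.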

A short description of series [10]: AUC in Sprague-Dawley rat at […], iv. In kind it is ADME, organism-based. The arrangement: dose 2.5 mg/kg, route intravenous. The settings on record: plasma.
In series [11] the test system is MDA-MB-231. The series is described as follows: Antitumor activity against human MDA-MB-231 cells xenografted in nude immunodeficient mouse assessed as tumor regression at 10 mg/kg/week, iv after 1 week relative to vehicle-treated control. In kind it is functional. The procedure, abridged:
as §2

For series [12], the system named is MDA-MB-231. The series is described as follows: Induction of apoptosis in human MDA-MB-231 cells assessed as PARP cleavage after 24 hrs by Western blot analysis. In kind it is functional, cell-based. The procedure, abridged: as §3
On the technique in general: Immunoblotting shows a protein as a band on a membrane.

In series [13] the test system is MDA-MB-231. The experiment in a line: Induction of apoptosis in human MDA-MB-231 cells assessed as apoptotic cells after 24 hrs by trypan blue assay. In kind it is functional, cell-based. The method in brief:
as §4

The subject of series [14] is MDA-MB-231. The experiment in a line: Induction of apoptosis in human MDA-MB-231 cells assessed as cIAP1 degradation at 1 nM after 24 hrs by Western blot analysis. In kind it is functional, cell-based. The procedure, abridged: as §3
Series [15] concerns MDA-MB-231. The series is described as follows: Antitumor activity against human MDA-MB-231 cells xenografted in nude immunodeficient mouse assessed as tumor regression at 3 mg/kg/week, iv after 4 weeks relative to vehicle-treated control. In kind it is functional. The procedure, abridged:
as §2

Series [16] relates to MDA-MB-231. The experiment in a line: Antitumor activity against human MDA-MB-231 cells xenografted in nude immunodeficient mouse assessed as tumor regression at 3 mg/kg/week, iv after 1 week relative to vehicle-treated control. Type of series: functional. The method in brief:
as §2

Series [17] in a line: Elimination half life in Sprague-Dawley rat at […], iv. In kind it is ADME, organism-based. The arrangement: dose 2.5 mg/kg, route intravenous. The conditions noted are these: in vivo, read-out: beta t1/2 (converted).
Series [18] relates to Rattus norvegicus. The series is described as follows: Apparent volume of distribution during terminal phase in Sprague-Dawley rat at 1 mg/kg, iv. Type of series: ADME, organism-based. The arrangement: dose 1 mg/kg, route intravenous. The conditions noted are these: in vivo.
Series [19] can be described thus: Elimination half life in Sprague-Dawley rat at 1 mg/kg, iv. In kind it is ADME, organism-based. The arrangement: dose 1 mg/kg, route intravenous. The settings on record: in vivo, read-out: beta t1/2 (converted).
Series [20] has as its system MDA-MB-231. The series is described as follows: Induction of apoptosis in human MDA-MB-231 cells assessed as cIAP1 degradation at 0.3 nM after 24 hrs by Western blot analysis. Type of series: functional, cell-based. The method in brief: as §3
Series [21] in a line: AUC in Sprague-Dawley rat at 1 mg/kg, iv. Type of series: ADME, organism-based. The arrangement: dose 1 mg/kg, route intravenous. The conditions noted are these: plasma.
In series [22] the test system is MDA-MB-231. The experiment in a line: Antitumor activity against human MDA-MB-231 cells xenografted in nude immunodeficient mouse assessed as tumor growth inhibition at 7.5 mg/kg, iv administered every week for 4 weeks measured over 76 days. Type of series: functional, organism-based. The arrangement: dose 7.5 mg/kg. The procedure, abridged: as §2
For series [23], the system named is MDA-MB-231. The experiment in a line: Antitumor activity against human MDA-MB-231 cells xenografted in nude immunodeficient mouse assessed as tumor regression at 7.5 mg/kg, iv administered every week for 4 weeks measured over 76 days. In kind it is functional, organism-based. The arrangement: dose 7.5 mg/kg. The method in brief:
as §2

Each structure is given as a SMILES string. Active and inactive are the calls of the source. No cut-off for these calls is given here.

Consider `CN[C@@H](C)C(=O)N[C@H]1CN(C(=O)Nc2ccc(NC(=O)N3CC[C@H]4CC[C@@H](C(=O)NC(c5ccccc5)c5ccccc5)N4C(=O)[C@@H](NC(=O)[C@H](C)NC)C3)cc2)CC[C@H]2CC[C@@H](C(=O)NC(c3ccccc3)c3ccccc3)N2C1=O`, for which the outcome in the series on MDA-MB-231 [1], in the series with MDA-MB-231 [5], in the series with MDA-MB-231 [7], with MDA-MB-231 [8] and in the series with MDA-MB-231 [14] was Active. Also, the Activity in the series on MDA-MB-231 [2] is 99%; with MDA-MB-231 [4], “Dose-dependent effect”; in the series with MDA-MB-231 [6], “Dose-dependent effect”; in the series with Mus musculus, “Non-toxic”; in the series on MDA-MB-231 [9], over 75%; with MDA-MB-231 [11] it was 88%. The Activity entry with MDA-MB-231 [12] was “Dose-dependent effect”; in the series with MDA-MB-231 [13], “Dose-dependent effect”; with MDA-MB-231 [15] it was 93%; with MDA-MB-231 [16], 55%. Besides, the Vz/F in the series with Rattus norvegicus [3] worked out at 0.5 L/kg. Further, the AUC (as a rule, the area under the concentration-time curve, a measure of exposure) in [10] was determined as 3770 ng·h/mL. In addition, the half-life in [17] was 4.9 h.

In the case of `CN[C@@H](C)C(=O)N[C@H]1CCCC[C@H]2CC[C@@H](C(=O)N[C@@H](c3ccccc3)c3cn(CCCCc4ccc(CCCCn5cc([C@@H](NC(=O)[C@@H]6CC[C@@H]7CCCC[C@H](NC(=O)[C@H](C)NC)C(=O)N76)c6ccccc6)nn5)cc4)nn3)N2C1=O`, the Vz/F in the series with Rattus norvegicus [18] was 1 L/kg. The Activity result with MDA-MB-231 [4] was “Dose-dependent effect”; in the series on MDA-MB-231 [6] it was “Dose-dependent effect”; with MDA-MB-231 [9], over 75%; in the series on MDA-MB-231 [12], “Dose-dependent effect”; in the series with MDA-MB-231 [13], “Dose-dependent effect”. In series [19], the half-life was 8.4 min. Also, the result with MDA-MB-231 [20] was Active. The compound further yielded an AUC in series [21] of 221 ng·h/mL.

For the compound `CC(=O)O[C@@]12CO[C@@H]1C[C@H](O)[C@@]1(C)C(=O)[C@H](O)C3=C(C)[C@@H](OC(=O)[C@H](O)[C@@H](NC(=O)OC(C)(C)C)c4ccccc4)C[C@@](O)([C@@H](OC(=O)c4ccccc4)[C@H]21)C3(C)C`, the TGI result with MDA-MB-231 [22] is “Active”. For the same compound, the outcome with MDA-MB-231 [23] was inactive.
